Assay results gathered from unrelated publications.

SMILES | system | conditions | measurement | value
NCc1cc2c(cc1F)C(=O)N(C1CCC(=O)NC1=O)C2 (stereo not shown) | male CD-1 mouse, plasma | oral, 10 mg/kg | AUC(0-inf) | 262 ng·h/mL
NCc1ccc(-c2nn(Cc3ccncc3)c3ccccc23)o1 | male CD-1 mouse, plasma | intraperitoneal, 30 mg/kg | AUC(0-t) | 5240 ng·h/mL
CC(C)[C@@H](CS(=O)(=O)C(C)C)N1C(=O)[C@@](C)(CC(=O)O)C[C@H](c2cccc(Cl)c2)[C@H]1c1ccc(Cl)cc1 | FVB mouse, brain | oral, 20 mg/kg, single dose | AUC(0-inf) | 36.3 ng·h/mL
O=C1CCC(N2Cc3cc(C4CCN(Cc5ccccc5)CC4)ccc3C2=O)C(=O)N1 (stereo not shown) | male CD-1 mouse, plasma | intravenous, 1 mg/kg | AUC(0-inf) | 355 ng·h/mL
CCn1c(=O)c(-c2cc(NC(=O)Nc3ccccc3)c(F)cc2Br)cc2cnc(NC)cc21 | male mouse, plasma | oral, 15 mg/kg, single dose | AUC | 2310 ng·h/mL
COCC(=O)N1CCc2[nH]c3c(Cl)c(Cl)ccc3c2[C@@H]1C | C57BL/6 mouse, blood | oral, 20 mg/kg | AUC(0-inf) | 8.24 µM·h
Cc1nc2ccc(OCc3ccc(C(F)(F)F)cc3)cc2[nH]1 | male BALB/c mouse, plasma | oral, 10 mg/kg | AUC(0-inf) | 13200 ng·h/mL
CCOC(=O)c1c(NC(=O)CNC(C)C)sc2c1CCCCC2 | male mouse, plasma | intraperitoneal, 5 mg/kg, single dose | AUC(0-inf) | 311 ng·h/mL
CN(C)C(=O)c1cc2cnc(Nc3ccc(-c4ccc5c(=O)cc(N6CCOCC6)oc5c4)cc3)nc2n1C1CCCC1 | BALB/c mouse, plasma | oral, 20 mg/kg | AUC(0-inf) | 2890 ng·h/mL
CO[C@H]1/C=C/O[C@@]2(C)Oc3c(C)c(O)c4c(c3C2=O)C2=NC3(CCN(CC(C)C)CC3)NC2=C(NC(=O)/C(C)=C\C=C\[C@H](C)[C@H](O)[C@@H](C)[C@@H](O)[C@@H](C)[C@H](OC(C)=O)[C@@H]1C)C4=O | female CD-1 mouse, plasma | intravenous, 5 mg/kg | AUC | 8070 ng·h/mL
COc1cccc2c(N3CCC(CCP(=O)(O)O)CC3)ncnc12 | female C57BL/6 mouse, serum | subcutaneous, 50 mg/kg | AUC(0-inf) | 18300 ng·h/mL
OCc1nc2ccc(NCc3ccc(C(F)(F)F)cc3)cc2[nH]1 | male BALB/c mouse, plasma | oral, 10 mg/kg | AUC(0-inf) | 2730 ng·h/mL
CCOC(=O)C1=C(CN2CCC[C@@H]2C(=O)Nc2ccc(B(O)O)cc2)NC(c2nccs2)=N[C@H]1c1ccc(F)cc1Br | CD-1 mouse, plasma | intravenous, 2 mg/kg | AUC(0-inf) | 723 ng·h/mL
